For eight compounds, Activity, IC50 and Drug uptake results are on record in ChEMBL document CHEMBL1255202, “Polyamine conjugation of curcumin analogues toward the discovery of mitochondria-directed neuroprotective agents” (J Med Chem, 2010).

Active and inactive are the calls of the source. No cut-off for these calls is given here.

The species entered for one series is Bos taurus. The series is described as follows: Antioxidant activity in bovine heart mitochondria assessed as reduction of antimycin A-induced ROS production at 10 uM by fluorescence plate reader analysis. The format is functional. The method, boiled down: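 Submitochondrial particles were given NADH as substrate, and ROS production was induced with 2 μM antimycin A. Compounds were tested at 10 μM, with 1.8 μM mucidin as negative control. ROS were detected with the fluorogenic probe DCFDA.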

Series [1] is described as follows: Antioxidant activity in human fibroblasts assessed as reduction of tert-butyl hydroperoxide-induced ROS production at 10 uM treated 24 hrs before tert-butyl hydroperoxide challenge measured after 30 mins by fluorescence plate reader analysis. The format is functional, Fibroblast. On the set-up: scale not given: the % may be the effect or the level left.
The test system of series [2] is Caco-2. As to the kind of experiment: Antiproliferative activity against human Caco-2 cells after 72 hrs by MTT assay. The class given is functional, cell-based. As to conditions: Caco-2, 72 h. The method, boiled down: (§1)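 Cells were incubated 72 h with compound at 0.1-30 μM, and proliferation was measured by MTT. IC50 is the concentration giving 50% inhibition of proliferation, reported as the mean of two independent experiments.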
On the technique in general: Tetrazolium dyes change colour on reduction, which living cells bring about.

For series [3], the system named is SH-SY5Y. As to the kind of experiment: Antiproliferative activity against human SH-SY5Y cells after 72 hrs by MTT assay. The class given is functional, cell-based. The method, boiled down: as §1
Series [4] concerns C6. The series is described as follows: Antiproliferative activity against rat C6 cells after 72 hrs by MTT assay. As to conditions: C6, 72 h. The format is functional, cell-based. The method, boiled down: as §1
The nature of series [5]: Antiproliferative activity against mouse HT22 cells after 72 hrs by MTT assay. Conditions: HT-22, 72 h. The format is cell-based. The method, boiled down: as §1
The subject of series [6] is HaCaT. As to the kind of experiment: Antiproliferative activity against human HaCaT cells after 72 hrs by MTT assay. The class given is cell-based. The method, boiled down: as §1
Another series has as its system T67. As to the kind of experiment: Antiproliferative activity against human T67 cells at 10 uM after 72 hrs by MTT assay. The format is functional, cell-based.
Series [7] deals with T1, Heme oxygenase 1 (Bos taurus) (UniProt Q5E9F2).
T1 sequence (whole entry): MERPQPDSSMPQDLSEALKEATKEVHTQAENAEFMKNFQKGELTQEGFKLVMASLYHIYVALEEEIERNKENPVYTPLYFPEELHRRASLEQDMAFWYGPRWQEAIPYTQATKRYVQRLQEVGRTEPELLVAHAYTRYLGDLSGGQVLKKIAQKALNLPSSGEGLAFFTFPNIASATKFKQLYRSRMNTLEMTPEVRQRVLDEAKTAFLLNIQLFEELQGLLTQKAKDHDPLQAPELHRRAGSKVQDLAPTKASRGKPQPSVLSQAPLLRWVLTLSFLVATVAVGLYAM
As to the kind of experiment: Activation of heme oxygenase-1 in BAEC at 10 uM after 6 hrs. The method, boiled down: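 HO-1 activity measured in bovine aortic endothelial cells exposed to 10 μM compound for 6 h. Control cells received medium alone. Activity is reported as (pmol bilirubin/mg protein)/h, averaged over three independent experiments.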

Series [8] can be described thus: Cellular uptake in human T67 cells at 10 uM after 30 mins by fluorescence microscopic analysis. The class given is ADME, cell-based. As to conditions: t67, 0.5 h. The method, boiled down: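 T67 glioma cells were pretreated with 10 μM fluorescent probe plus 1 mg/mL oligomycin. Images were taken by inverted fluorescence microscopy after 30 min of incubation, with or without 20 μM CCCP uncoupler to test dependence on mitochondrial potential.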

A short description of series [9]: Cellular uptake in human T67 cells at 10 uM after 30 mins by fluorescence microscopic analysis in presence of mitochondrial uncoupler carbonyl cyanide m-chlorophenyl-hydrazone. The format is ADME, cell-based. As to conditions: t67, 0.5 h. The method, boiled down:
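T67 glioma cells were pretreated with 10 μM of the fluorescent test compound plus 1 mg/mL oligomycin, an ATP-synthase inhibitor, with 20 μM CCCP uncoupler added. Images were taken by inverted fluorescence microscopy after 30 min of incubation.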

Series [10] concerns Caco-2. As to the kind of experiment: Antiproliferative activity against human Caco-2 cells at 10 uM after 72 hrs by MTT assay. The format is functional. The method, boiled down:
(§2)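 Proliferation was measured by MTT after 72 h exposure to compound (range 0.1-30 μM, with the 10 μM point reported). Results are expressed as percent of control cells, as the mean of two independent experiments.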

Series [11] deals with SH-SY5Y. The series is described as follows: Antiproliferative activity against human SH-SY5Y cells at 10 uM after 72 hrs by MTT assay. The format is functional. The method, boiled down: as §2
In series [12] the test system is C6. The series is described as follows: Antiproliferative activity against rat C6 cells at 10 uM after 72 hrs by MTT assay. The format is functional. The method, boiled down:
as §2

A short description of series [13]: Antiproliferative activity against mouse HT22 cells at 10 uM after 72 hrs by MTT assay. The class given is cell-based. As to conditions: ht-22, 72 h. The method, boiled down:
as §2

Series [14] has as its system HaCaT. As to the kind of experiment: Antiproliferative activity against human HaCaT cells at 10 uM after 72 hrs by MTT assay. The format is cell-based. The method, boiled down: as §2

For the compound `CCCCCC[C@H]1C(=O)O[C@H](C)[C@H](NC(=O)c2cccc(NC=O)c2O)C(=O)O[C@@H](C)[C@@H]1OC(=O)CC(C)C`, in the series listed under Bos taurus, the outcome was inactive.

The IC50 is the concentration at which inhibition is half-maximal. `CCOc1cc(/C=C2\CN(C(=O)CCC(=O)NCCCNCCCCNCCCN)C/C(=C\c3ccc(O)c(OCC)c3)C2=O)ccc1O`: the result in the series filed under Bos taurus was Active. Also, the Activity in [1] is listed as 38%. Moreover, the IC50 was found to be 14.4 µM in the series with Caco-2 [2]; 20.8 µM in the series on SH-SY5Y [3]; 14.2 µM with C6 [4]; 18.4 µM in series [5]; 15.7 µM in the series with HaCaT [6].

As to `CCOc1cc(/C=C2\CN(C(=O)CCC(=O)NCCCNCCCN)C/C(=C\c3ccc(O)c(OCC)c3)C2=O)ccc1O`, the outcome in the series listed under Bos taurus was Active. In addition, in series [1], the Activity stood at 45%. For the same compound, the IC50 in the series with Caco-2 [2] was 16.2 µM; in the series on SH-SY5Y [3], 14.6 µM; in the series on C6 [4], 14.5 µM; in series [5], 18.9 µM; in the series with HaCaT [6], 15.5 µM.

For `COc1cc(/C=C2\CNC/C(=C\c3ccc(O)c(OC)c3)C2=O)ccc1O`, the result (in the series with T67; in [7]) was Active. Further, the result in the series filed under Bos taurus was inactive. In addition, the IC50 in the series with Caco-2 [2] amounted to 0.2 µM; with SH-SY5Y [3], 2.1 µM; in the series on C6 [4] it was 3.9 µM; in series [5] it was 3.1 µM; with HaCaT [6] it was 3 µM.

`COc1cc(/C=C2\CN(C(=O)CCC(=O)N(CCCNCCCCNCCCN)Cc3ccc(-c4nc5ccccc5s4)cc3)C/C(=C\c3ccc(O)c(OC)c3)C2=O)ccc1O`: the Drug uptake entry is given as “Active” in series [8] and “Not Active” in series [9].

In the case of `COc1cc(/C=C2\CN(C(=O)CCC(=O)NCCCNCCCN)C/C(=C\c3ccc(O)c(OC)c3)C2=O)ccc1O`, in the series filed under Bos taurus, the outcome was Active. The Activity in series [1] worked out at 40%. The IC50 was 16.5 µM with Caco-2 [2]; 17.8 µM in the series with SH-SY5Y [3]; 19.9 µM in the series with C6 [4]; 24.5 µM in series [5]; 17.7 µM in the series on HaCaT [6].

Turning to `COc1cc(/C=C/C(=O)CC(=O)/C=C/c2ccc(O)c(OC)c2)ccc1O` [CURCUMIN], the IC50 in the series on Caco-2 [2] worked out at 15 µM; in the series on SH-SY5Y [3] it was 12.8 µM; with C6 [4] it was 16.1 µM; in [5], 20.4 µM; with HaCaT [6] it was 21.9 µM.

On to `COc1cc(/C=C2\CN(C(=O)CCC(=O)NCCCNCCCCNCCCN)C/C(=C\c3ccc(O)c(OC)c3)C2=O)ccc1O`, for which the Activity was determined as 40% in the series on Caco-2 [10]; 45% in series [1]; 40% in the series with SH-SY5Y [11]; 40% in the series with C6 [12]; 10% in series [13]; 10% in the series on HaCaT [14]. In addition, in the series listed under Bos taurus, the outcome was Active. Besides, the IC50 in the series with Caco-2 [2] was 11.9 µM; with SH-SY5Y [3], 14.2 µM; in the series with C6 [4], 13.9 µM; in [5], 19.8 µM; in the series with HaCaT [6] it was 15.6 µM.
